In ChEMBL document CHEMBL2040725, “In vitro and in vivo biological evaluation of new 4,5-disubstituted 1,2,3-triazoles as cis-constrained analogs of combretastatin A4” (Eur J Med Chem, 2012):
Calls of active or inactive are those of the source. The rule behind the calls is not given here.

Key:
[1] = tested on: B16; assay: Cytotoxicity against mouse B16 cells assessed as cell viability after 48 hrs by MTT assay; assay type: functional, cell-based; settings: B16, 48 h
Outline: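 Murine B16 melanoma cells in DMEM with 10% FBS, 2 mM L-glutamine and antibiotics, 37 °C, 5% CO₂. Incubated 48 h, then MTT read at 562 nm with background subtraction. IC50 from concentration-response curves.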

[2] = Antivascular activity against human EAhy926 cells assessed as the minimum concentration required to elicit rounding up of cells after 2 hrs by microscopic analysis; assay type: functional, EA.hy 926
Outline: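 EAhy 926 cells (HUVEC fused with A549) grown in DMEM with 10% FBS, 2 mM L-glutamine and antibiotics. Top concentration 100 µM, then two-fold serial dilutions. Wells photographed at 100× and 200×. Value = lowest concentration rounding up >15% of cells per field; 1% DMSO control.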

[3] = Inhibition of tubulin polymerization preincubated for 45 mins before GTP addition measured after 2 hrs by DAPI-based fluorescenct assay
Outline: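 Tubulin (97% pure, 1 mg/ml final) in PME buffer (100 mM PIPES, MgSO₄, 2 mM EGTA) with 10 µM DAPI. Compounds from 30 µM in 3-fold decrements, triplicate wells, colchicine as full-inhibition control. 45 min preincubation at room temperature, then 1 mM GTP added and held 2 h at 37 °C. Fluorescence read at ex 360/em 450 nm. Percent inhibition taken relative to colchicine; IC50 = 50% inhibition.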

[4] = tested on: EA.hy 926; assay: Antivascular activity against human EAhy926 cells assessed as rounding up of cells at 1 uM after 2 hrs by microscopic analysis; assay type: functional, cell-based
[5] = Toxicity in mouse ip dosed BALB/cJRj mouse allografted with mouse Colon 26 cells compound administered on days 3-7 and 10-14 post implantation relative to control; assay type: organism-based; settings: in vivo
Outline: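 Female BALB/cJRj mice (~18 g) with bilateral subcutaneous axillary Colon 26 fragments (30-60 mg) implanted on day 0; 5 mice/group. Daily fresh doses in saline with 5% DMSO and 5% polysorbate 80, given ip on days 3-7 and 10-14; solvent-treated controls. Mice weighed daily and checked for clinical toxicity signs; tumours measured daily by caliper.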

[6] = tested on: Colon 26; assay: Antitumor activity against mouse Colon 26 cells allografted in BALB/cJRj mouse assessed as reduction in tumor volume at 100 mg/kg, ip administered on days 3-7 and 10-14 post implantation relative to control; assay type: functional; design: scale not given: the % may be the effect or the level left; settings: route intraperitoneal
Outline: (§1)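 Female BALB/cJRj mice (about 18 g), 5 per group. Colon 26 tumor fragments (30-60 mg) implanted s.c. bilaterally in the axilla on day 0. Dosing i.p. on days 3-7 and 10-14 in saline with 5% DMSO and 5% polysorbate 80, 0.2 ml. Tumors measured daily by caliper, volume = length × width² × 0.5. %T/C = median treated/control, taken when control tumors reached 1500 mm³. T-C growth delay also recorded.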

[7] = tested on: Colon 26; assay: Antitumor activity against mouse Colon 26 cells allografted in BALB/cJRj mouse assessed as tumor growth delay time at 100 mg/kg, ip administered on days 3-7 and 10-14 post implantation relative to control; assay type: functional; settings: route intraperitoneal; outline: as §1
[8] = tested on: Colon 26; assay: Antitumor activity against mouse Colon 26 cells allografted in BALB/cJRj mouse assessed as tumor growth delay time at 150 mg/kg, ip administered on days 3-7 and 10-14 post implantation relative to control; assay type: functional; settings: route intraperitoneal; outline: as §1
[9] = tested on: Colon 26; assay: Antitumor activity against mouse Colon 26 cells allografted in BALB/cJRj mouse assessed as reduction in tumor volume at 150 mg/kg, ip administered on days 3-7 and 10-14 post implantation relative to control; assay type: functional; design: scale not given: the % may be the effect or the level left; settings: route intraperitoneal; outline: as §1

IC50 [3] [µM]	Compound	IC50 [1] [µM]	Activity [2] [µM]	Activity [4]	MTD [5] [mg/kg]	Activity [6] [%]	Time [7] [days]	Time [8] [days]	Activity [9] [%]
0.9	COc1ccc(C/C(=C/c2cc(OC)c(OC)c(OC)c2)[N+](=O)[O-])cc1O	2.9	0.6	–	–	–	–	–	–
8.9	COc1ccc(/C=C(/Cc2cc(OC)c(OC)c(OC)c2)[N+](=O)[O-])cc1[N+](=O)[O-]	3.5	3	–	–	–	–	–	–
1.6	COc1ccc(/C=C(/Cc2cc(OC)c(OC)c(OC)c2)[N+](=O)[O-])cc1F	2.9	0.8	–	–	–	–	–	–
15.5	COc1cc(C/C(=C/c2ccc(Cl)c(Cl)c2)[N+](=O)[O-])cc(OC)c1OC	4.6	3.1	–	–	–	–	–	–
23.4	COc1cc(/C=C(/Cc2cc(OC)c(OC)c(OC)c2)[N+](=O)[O-])cc(OC)c1O	3.2	12.5	–	–	–	–	–	–
10.5	COc1cc(C/C(=C/c2ccc3c(c2)OCO3)[N+](=O)[O-])cc(OC)c1OC	3	0.4	–	–	–	–	–	–
> 30	COc1cc(/C=C(/Cc2cc(OC)c(OC)c(OC)c2)[N+](=O)[O-])ccc1O	2.6	6.3	–	–	–	–	–	–

Second part, the compound before the results:

Compound	IC50 [3] [µM]	IC50 [1] [µM]	Activity [2] [µM]	Activity [4]	MTD [5] [mg/kg]	Activity [6] [%]	Time [7] [days]	Time [8] [days]	Activity [9] [%]
COc1ccc(-c2nn[nH]c2Cc2cc(OC)c(OC)c(OC)c2)cc1N	1.8	14.8	0.2	–	–	–	–	–	–
COc1ccc(-c2nn[nH]c2Cc2cc(OC)c(OC)c(OC)c2)cc1O	1.2	1.6	0.13	Active	100	60	2.7	–	–
COc1cc(C/C(=C/c2ccc(Cl)cc2Cl)[N+](=O)[O-])cc(OC)c1OC	21.9	2.6	3.1	–	–	–	–	–	–
COc1cc(/C=C(/Cc2c[nH]c3ccccc23)[N+](=O)[O-])cc(OC)c1OC	5.2	5.5	1.6	–	–	–	–	–	–
COc1cc(/C=C(/Cc2cc(OC)c(OC)c(OC)c2)[N+](=O)[O-])cc(OC)c1OC	22.4	3.3	6.3	–	–	–	–	–	–
COc1cc(-c2nn[nH]c2Cc2c[nH]c3ccccc23)cc(OC)c1OC	> 30	10.7	50	–	–	–	–	–	–
COc1ccc(-c2nn[nH]c2Cc2cc(OC)c(OC)c(OC)c2)cc1[N+](=O)[O-]	> 30	50.1	25	–	–	–	–	–	–
COc1ccc(Cc2[nH]nnc2-c2cc(OC)c(OC)c(OC)c2)cc1O	1.7	22.9	0.6	–	–	–	–	–	–
COc1cc(Cc2[nH]nnc2-c2ccc(Cl)cc2Cl)cc(OC)c1OC	> 30	41.7	>100	–	–	–	–	–	–
COc1ccc(/C=C(/Cc2cc(OC)c(OC)c(OC)c2)[N+](=O)[O-])cc1O	0.9	4	0.2	–	150	–	–	2	52
COc1cc(-c2nn[nH]c2Cc2cc(OC)c(OC)c(OC)c2)ccc1O	> 30	> 100	>100	–	–	–	–	–	–
COc1ccc(/C=C\c2cc(OC)c(OC)c(OC)c2)cc1O [COMBRETASTATIN A4]	0.3	0.003	0.006	–	–	–	–	–	–
COc1cc(Cc2[nH]nnc2-c2ccc3c(c2)OCO3)cc(OC)c1OC	> 30	38	25	–	–	–	–	–	–
COc1ccc(-c2nn[nH]c2Cc2cc(OC)c(OC)c(OC)c2)cc1F	12	31	2.5	–	–	–	–	–	–
